Measured values taken from ChEMBL document CHEMBL1933030, “Conjugation of spermine enhances cellular uptake of the stapled peptide-based inhibitors of p53-Mdm2 interaction” (Bioorg Med Chem Lett, 2011).

Experiments:
[1] = molecular target: Tumour suppressor p53/oncoprotein Mdm2 (Homo sapiens, UniProt Q00987); assay: Inhibition of p53-MDM2 interaction by ELISA; assay type: protein assay
[2] = system: HeLa; assay: Cellular uptake in human HeLa cells at 10 uM after 2 hrs by FACS analysis relative to control; assay type: ADME, cell-based
Method in brief: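 HeLa cells were exposed to fluorescein-labelled peptides at 10 μM and analysed by flow cytometry (FACS). Uptake was read as mean cellular fluorescence, shown as representative histograms, and normalized for comparison between peptides.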

Chain of Tumour suppressor p53/oncoprotein Mdm2 (P04637 whole entry): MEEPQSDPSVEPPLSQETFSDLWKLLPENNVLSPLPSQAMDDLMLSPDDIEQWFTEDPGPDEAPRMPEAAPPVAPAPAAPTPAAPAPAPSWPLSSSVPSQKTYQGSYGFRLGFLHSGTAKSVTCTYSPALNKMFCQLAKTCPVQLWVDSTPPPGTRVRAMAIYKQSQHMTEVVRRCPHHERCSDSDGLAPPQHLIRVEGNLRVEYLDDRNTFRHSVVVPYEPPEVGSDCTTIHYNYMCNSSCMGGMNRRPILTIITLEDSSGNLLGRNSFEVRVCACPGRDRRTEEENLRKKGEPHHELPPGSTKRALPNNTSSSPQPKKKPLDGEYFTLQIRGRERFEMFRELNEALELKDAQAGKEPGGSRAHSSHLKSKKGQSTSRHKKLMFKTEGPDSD
Chain of Tumour suppressor p53/oncoprotein Mdm2 (Q00987 whole entry): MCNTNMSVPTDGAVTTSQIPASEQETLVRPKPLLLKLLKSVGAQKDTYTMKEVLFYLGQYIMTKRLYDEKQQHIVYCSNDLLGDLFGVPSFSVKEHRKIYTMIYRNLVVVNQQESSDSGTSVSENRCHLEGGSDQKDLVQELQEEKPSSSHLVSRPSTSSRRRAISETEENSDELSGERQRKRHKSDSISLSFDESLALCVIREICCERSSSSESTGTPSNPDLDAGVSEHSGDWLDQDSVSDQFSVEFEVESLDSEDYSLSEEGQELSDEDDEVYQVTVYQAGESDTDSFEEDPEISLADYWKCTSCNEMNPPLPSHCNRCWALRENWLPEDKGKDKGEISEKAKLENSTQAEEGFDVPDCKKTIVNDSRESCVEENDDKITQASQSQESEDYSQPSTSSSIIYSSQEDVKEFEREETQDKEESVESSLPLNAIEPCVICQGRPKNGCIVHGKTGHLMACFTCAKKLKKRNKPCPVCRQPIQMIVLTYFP

| IC50 [1] [nM] | Drug uptake [2] [%] | Structure (SMILES) |
| --- | --- | --- |
| 57 | – | CC(=O)N[C@@H](CC(C)C)C(=O)N[C@H](C(=O)N[C@@H](Cc1ccccc1)C(=O)N[C@@H](CS)C(=O)N[C@@H](Cc1cnc[nH]1)C(=O)N[C@@H](Cc1ccc(O)cc1)C(=O)N[C@@H](Cc1c[nH]c2ccccc12)C(=O)N[C@@H](C)C(=O)N[C@@H](CCC(N)=O)C(=O)N[C@@H](CC(C)C)C(=O)N[C@@H](CS)C(=O)N[C@@H](CO)C(N)=O)[C@@H](C)O |
| 13 | – | CC(=O)N[C@@H](CC(C)C)C(=O)N[C@H](C(=O)N[C@@H](Cc1ccccc1)C(=O)N[C@H](CS)C(=O)N[C@@H](Cc1cnc[nH]1)C(=O)N[C@@H](Cc1ccc(O)cc1)C(=O)N[C@@H](Cc1c[nH]c2ccccc12)C(=O)N[C@@H](C)C(=O)N[C@@H](CCC(N)=O)C(=O)N[C@@H](CC(C)C)C(=O)N[C@@H](CS)C(=O)N[C@@H](CO)C(N)=O)[C@@H](C)O |
| – | 4.5 | CC(C)C[C@H](NC(=O)CCCCCNC(=O)c1ccccc1-c1c2ccc(=O)cc-2oc2cc(O)ccc12)C(=O)N[C@H](C(=O)N[C@@H](Cc1ccccc1)C(=O)N[C@@H](CS)C(=O)N[C@@H](Cc1cnc[nH]1)C(=O)N[C@@H](Cc1ccc(O)cc1)C(=O)N[C@@H](Cc1c[nH]c2ccccc12)C(=O)N[C@@H](C)C(=O)N[C@@H](CCC(N)=O)C(=O)N[C@@H](CC(C)C)C(=O)N[C@@H](CS)C(=O)N[C@@H](CO)C(N)=O)[C@@H](C)O |
| – | 3.3 | CC(C)C[C@H](NC(=O)CCCCCNC(=O)c1ccccc1-c1c2ccc(=O)cc-2oc2cc(O)ccc12)C(=O)N[C@H](C(=O)N[C@@H](Cc1ccccc1)C(=O)N[C@H](CS)C(=O)N[C@@H](Cc1cnc[nH]1)C(=O)N[C@@H](Cc1ccc(O)cc1)C(=O)N[C@@H](Cc1c[nH]c2ccccc12)C(=O)N[C@@H](C)C(=O)N[C@@H](CCC(N)=O)C(=O)N[C@@H](CC(C)C)C(=O)N[C@@H](CS)C(=O)N[C@@H](CO)C(N)=O)[C@@H](C)O |
